Source: ChEMBL document CHEMBL1932958, “Analogs of pentamidine as potential anti-Pneumocystis chemotherapeutics” (Eur J Med Chem, 2012)

Experiments:
[1] = Cytotoxicity against rat L2 cells; format: cell-based
[2] = test system: A549; assay: Cytotoxicity against human A549 cells; format: cell-based
[3] = test system: Pneumocystis carinii; assay: Antipneumocystis activity against Pneumocystis carinii assessed as reduction of ATP level after 72 hrs by bioluminescent assay; format: functional, organism-based
Method in brief: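 P. carinii from corticosteroid-immunosuppressed male CD rat lungs (methylprednisolone 20 mg/kg weekly, inoculated intratracheally or intranasally), cryopreserved, thawed at 37°C, 5 × 10^7 nuclei/ml in RPMI-1640 with 20% calf serum; 5% CO2, 37 °C. Screened at 100 µg/ml; titrated if ATP fell ≥50%. ATPlite luciferin-luciferase luminescence at 72 h; triplicate wells, 3 assays, two batches; IC50 by linear regression of % ATP decrease vs log concentration.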

Structure (SMILES) | IC50 [3] | IC50 [1] | IC50 [2]
COc1cc(C(=N)N)cc(OC)c1OCCN(C)CCOc1c(OC)cc(C(=N)N)cc1OC.Cl.Cl | 6.26 µM | > 100 µg/mL | > 100 µg/mL
CN(CCCCCN(C)c1ccc(C(=N)N)cc1)c1ccc(C(=N)N)cc1.Cl.Cl | 1.99 µM | 47.1 µg/mL | > 100 µg/mL
COc1cc(C(=N)N)ccc1OCCOCCOc1ccc(C(=N)N)cc1OC.Cl.Cl | 4.21 µM | > 100 µg/mL | > 100 µg/mL
COc1cc(C(=N)N)cc(OC)c1OCCCCCOc1c(OC)cc(C(=N)N)cc1OC.Cl.Cl | 3 µM | 17.8 µg/mL | > 100 µg/mL
Cl.Cl.N=C(N)c1ccc(OCCSCCOc2ccc(C(=N)N)cc2)cc1 | 1.18 µM | > 100 µg/mL | > 100 µg/mL
COc1cc(C(=N)N)ccc1OCCN(CCOc1ccc(C(=N)N)cc1OC)S(=O)(=O)c1ccccc1.Cl.Cl | 2.66 µM | > 100 µg/mL | > 100 µg/mL
COc1cc(C(=N)N)cc(OC)c1OCCN(CCOc1c(OC)cc(C(=N)N)cc1OC)S(=O)(=O)c1ccccc1.Cl.Cl | 4.4 µM | > 100 µg/mL | > 100 µg/mL
COc1cc(C(=N)N)ccc1OCCN(CCOc1ccc(C(=N)N)cc1OC)S(=O)(=O)c1ccc(NC(C)=O)cc1.Cl.Cl | 3.71 µM | > 100 µg/mL | > 100 µg/mL
COc1cc(C(=N)N)cc(OC)c1OCCN(CCOc1c(OC)cc(C(=N)N)cc1OC)S(=O)(=O)c1ccc(N)cc1.Cl.Cl | 4.16 µM | > 100 µg/mL | > 100 µg/mL
Cl.Cl.N=C(N)c1ccc(C(=O)NCCCNC(=O)c2ccc(C(=N)N)cc2)cc1 | 2.99 µM | > 100 µg/mL | > 100 µg/mL
Cl.Cl.N=C(N)c1ccc(C(=O)NCCCCCNC(=O)c2ccc(C(=N)N)cc2)cc1 | 14.3 µM | > 100 µg/mL | > 100 µg/mL
Cl.Cl.N=C(N)c1ccc(C(=O)NCCCCCCNC(=O)c2ccc(C(=N)N)cc2)cc1 | 9.15 µM | > 100 µg/mL | > 100 µg/mL

Continued, in another order:

IC50 [3] | Structure (SMILES) | IC50 [1] | IC50 [2]
1.73 µM | CN(CCOc1ccc(C(=N)N)cc1)CCOc1ccc(C(=N)N)cc1.Cl.Cl | > 100 µg/mL | > 100 µg/mL
3.41 µM | COc1cc(C(=N)N)ccc1OCCN(C)CCOc1ccc(C(=N)N)cc1OC.Cl.Cl | > 100 µg/mL | > 100 µg/mL
1.11 µM | Cl.Cl.N=C(N)c1ccc(NCCOCCNc2ccc(C(=N)N)cc2)cc1 | 36.9 µg/mL | > 100 µg/mL
2.13 µM | Cl.Cl.N=C(N)c1ccc(OCCOCCOc2ccc(C(=N)N)cc2)cc1 | > 100 µg/mL | > 100 µg/mL
13 µM | COc1cc(C(=N)N)cc(OC)c1OCCOCCOc1c(OC)cc(C(=N)N)cc1OC.Cl.Cl | > 100 µg/mL | > 100 µg/mL
1.33 µM | Cl.Cl.N=C(N)c1ccc(OCCN(CCOc2ccc(C(=N)N)cc2)S(=O)(=O)c2ccccc2)cc1 | > 100 µg/mL | > 100 µg/mL
3.58 µM | Cl.Cl.N=C(N)c1ccc(C(=O)NCCCCNC(=O)c2ccc(C(=N)N)cc2)cc1 | > 100 µg/mL | > 100 µg/mL
